Experimental data published in ChEMBL document CHEMBL1275561, “In vitro activities of doripenem, a new broad-spectrum carbapenem, against recently collected clinical anaerobic isolates, with emphasis on the Bacteroides fragilis group” (2008).

Tests used:
Type in all cases: functional
Finegoldia magna [1] = assay: Antimicrobial activity against Finegoldia magna assessed as resistant isolates by agar dilution method
Summary of the method: (§1)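 Agar dilution following CLSI on brucella agar with 5% lysed defibrinated sheep blood and 1 μg/ml vitamin K1, plates made on test day. Log-phase cells at 0.5 McFarland, about 10^5 CFU/spot by Steers replicator, 48 h anaerobic at 37°C. MIC read as the lowest concentration causing a marked growth change versus control. Resistance counted by CLSI anaerobe breakpoints. Eubacterium lentum ATCC 43055 served as control.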

[2] = tested on: Parabacteroides distasonis; assay: Antimicrobial activity against Bacteroides distasonis by agar dilution method
Summary of the method: (§2)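 CLSI agar dilution on enriched brucella agar (5% lysed defibrinated sheep blood, 1 μg/ml vitamin K1), with drug plates made on the test day. Log-phase cells were adjusted to 0.5 McFarland, and about 10^5 CFU/spot was delivered by Steers replicator. Plates were incubated anaerobically at 37°C for 48 h. MIC was the lowest concentration giving a marked growth change versus the control plate. Controls were B. fragilis ATCC 25285 and B. thetaiotaomicron ATCC 29741.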

[3] = tested on: Peptoniphilus asaccharolyticus; assay: Antimicrobial activity against Peptoniphilus asaccharolyticus assessed as resistant isolates by agar dilution method; details: pooled result: one value given for 4 cell lines, strains, targets or settings; summary of the method: as §1
[4] = tested on: Bacteroides thetaiotaomicron; assay: Antimicrobial activity against Bacteroides thetaiotaomicron assessed as resistant isolates by agar dilution method
Summary of the method: (§3)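 CLSI agar dilution on enriched brucella agar (5% lysed defibrinated sheep blood, 1 μg/ml vitamin K1), plates made on test day. Log-phase inocula adjusted to 0.5 McFarland; about 10^5 CFU/spot by Steers replicator. Incubated anaerobically at 37°C for 48 h. MIC was the lowest concentration giving a marked change in growth versus the drug-free control plate. Resistance rates used CLSI anaerobe breakpoints. Controls were B. fragilis ATCC 25285 and B. thetaiotaomicron ATCC 29741.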

Bacteroides ovatus [5] = assay: Antimicrobial activity against Bacteroides ovatus by agar dilution method; summary of the method: as §2
[6] = tested on: Bacteroides thetaiotaomicron; assay: Antimicrobial activity against Bacteroides thetaiotaomicron by agar dilution method; summary of the method: as §2
Cutibacterium acnes [7] = assay: Antimicrobial activity against Propionibacterium acnes assessed as resistant isolates by agar dilution method; summary of the method: as §1
Finegoldia magna [8] = assay: Antimicrobial activity against Finegoldia magna by agar dilution method
Summary of the method: (§4)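 Gram-positive anaerobes were tested by CLSI agar dilution on brucella agar enriched with 5% lysed defibrinated sheep blood and 1 μg/ml vitamin K1. Inoculum was log-phase growth at 0.5 McFarland, about 10^5 CFU/spot by replicator. Incubation was anaerobic, 37°C, 48 h. MIC was the lowest concentration with a marked growth change versus the drug-free plate. Eubacterium lentum ATCC 43055 was the control, and tests were repeated if it fell outside the CLSI range.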

Clostridium perfringens = assay: Antimicrobial activity against Clostridium perfringens by agar dilution method
Bacteroides fragilis [9] = assay: Antimicrobial activity against Bacteroides fragilis assessed as resistant isolates by agar dilution method; summary of the method: as §3
Bacteroides nordii [10] = assay: Antimicrobial activity against Bacteroides nordii assessed as resistant isolates by agar dilution method; summary of the method: as §3
Clostridium subterminale = assay: Antimicrobial activity against Clostridium subterminale by agar dilution method
Bacteroides uniformis [11] = assay: Antimicrobial activity against Bacteroides uniformis by agar dilution method; summary of the method: as §2
Bacteroides fragilis [12] = assay: Antimicrobial activity against Bacteroides fragilis by agar dilution method; summary of the method: as §2
[Clostridium] innocuum [13] = Antimicrobial activity against Clostridium innocuum by agar dilution method
Clostridioides difficile = assay: Antimicrobial activity against Clostridium difficile by agar dilution method
Clostridium tertium = assay: Antimicrobial activity against Clostridium tertium by agar dilution method
Cutibacterium acnes [14] = assay: Antimicrobial activity against Propionibacterium acnes by agar dilution method
Summary of the method: (§5)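 Log-phase isolates were adjusted to 0.5 McFarland, and about 10^5 CFU/spot was delivered by Steers replicator. Plates were incubated anaerobically at 37°C for 48 h. MIC was the lowest concentration giving a marked growth change versus the control plate. Eubacterium lentum ATCC 43055 was the QC strain, with repeats when out of range.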

Parabacteroides merdae [15] = assay: Antimicrobial activity against Bacteroides merdae assessed as resistant isolates by agar dilution method; summary of the method: as §3
Parabacteroides merdae [16] = assay: Antimicrobial activity against Bacteroides merdae by agar dilution method; summary of the method: as §2
Bacteroides uniformis [17] = assay: Antimicrobial activity against Bacteroides uniformis assessed as resistant isolates by agar dilution method; summary of the method: as §3
Parvimonas micra = assay: Antimicrobial activity against Micromonas micros by agar dilution method; summary of the method: as §4
Bacteroides caccae [18] = assay: Antimicrobial activity against Bacteroides caccae by agar dilution method; summary of the method: as §2
Bacteroides eggerthii [19] = assay: Antimicrobial activity against Bacteroides eggerthii assessed as resistant isolates by agar dilution method; summary of the method: as §3
Propionibacterium [20] = assay: Antimicrobial activity against Propionibacterium sp. assessed as resistant isolates by agar dilution method; summary of the method: as §1
Bacteroides ovatus [21] = assay: Antimicrobial activity against Bacteroides ovatus assessed as resistant isolates by agar dilution method; summary of the method: as §3
[22] = tested on: Parabacteroides distasonis; assay: Antimicrobial activity against Bacteroides distasonis assessed as resistant isolates by agar dilution method; summary of the method: as §3
Propionibacterium [23] = assay: Antimicrobial activity against Propionibacterium sp. by agar dilution method; summary of the method: as §5
Bacteroides nordii [24] = assay: Antimicrobial activity against Bacteroides nordii by agar dilution method; summary of the method: as §2
Phocaeicola vulgatus [25] = assay: Antimicrobial activity against Bacteroides vulgatus assessed as resistant isolates by agar dilution method; summary of the method: as §3
Anaerococcus prevotii = assay: Antimicrobial activity against Anaerococcus prevotii by agar dilution method; summary of the method: as §4
Bacteroides eggerthii [26] = assay: Antimicrobial activity against Bacteroides eggerthii by agar dilution method; summary of the method: as §2
Bacteroides caccae [27] = assay: Antimicrobial activity against Bacteroides caccae assessed as resistant isolates by agar dilution method; summary of the method: as §3
[28] = tested on: Clostridium paraputrificum; assay: Antimicrobial activity against Clostridium paraputrificum by agar dilution method
Peptostreptococcus sp. = assay: Antimicrobial activity against Peptostreptococcus sp. by agar dilution method; summary of the method: as §5
Phocaeicola vulgatus [29] = assay: Antimicrobial activity against Bacteroides vulgatus by agar dilution method; summary of the method: as §2
[Clostridium] innocuum [30] = Antimicrobial activity against Clostridium innocuum assessed as resistant isolates by agar dilution method; details: pooled result: one value given for 4 cell lines, strains, targets or settings
[31] = tested on: Peptoniphilus asaccharolyticus; assay: Antimicrobial activity against Peptoniphilus asaccharolyticus by agar dilution method; summary of the method: as §4

CCC[C@@H]1C[C@@H](C(=O)N[C@@H]([C@H]2O[C@H](SC)[C@H](O)[C@@H](O)[C@H]2O)[C@H](C)Cl)N(C)C1 [CLINDAMYCIN]
13.3%: Activity [22]
3.8%: Activity (Bacteroides uniformis [17])
1 µg/mL: MIC50 [2] | MIC (Clostridioides difficile) | MIC50 (Parabacteroides merdae [16]) | MIC50 (Bacteroides caccae [18]) | MIC50 (Bacteroides nordii [24]) | MIC50 (Bacteroides eggerthii [26])
7.7%: Activity (Propionibacterium [20])
12.2%: Activity [3]
0.5 µg/mL: MIC50 (Finegoldia magna [8]) | MIC (Bacteroides fragilis [12]) | MIC50 (Bacteroides fragilis [12]) | MIC90 (Cutibacterium acnes [14]) | MIC (Phocaeicola vulgatus [29]) | MIC50 (Phocaeicola vulgatus [29])
29.3%: Activity (Bacteroides fragilis [9])
22.2%: Activity ([Clostridium] innocuum [30])
32.3%: Activity (Phocaeicola vulgatus [25])
128 µg/mL: MIC90 [2] | MIC90 (Bacteroides ovatus [5]) | MIC90 [6] | MIC90 (Bacteroides uniformis [11]) | MIC90 (Bacteroides fragilis [12]) | MIC90 (Bacteroides caccae [18]) | MIC90 (Phocaeicola vulgatus [29])
0.25 µg/mL: MIC50 (Clostridium perfringens) | MIC (Cutibacterium acnes [14]) | MIC50 (Cutibacterium acnes [14]) | MIC50 (Parvimonas micra) | MIC (Propionibacterium [23]) | MIC50 (Propionibacterium [23]) | MIC50 (Anaerococcus prevotii) | MIC50 (Peptostreptococcus sp.) | MIC50 [31]
5.6%: Activity (Cutibacterium acnes [7])
34.6%: Activity [4]
31.3%: Activity (Bacteroides caccae [27])
42.9%: Activity (Bacteroides ovatus [21])
2 µg/mL: MIC50 (Bacteroides ovatus [5]) | MIC50 [6] | MIC90 (Clostridium perfringens) | MIC50 (Clostridium subterminale) | MIC50 (Bacteroides uniformis [11]) | MIC50 ([Clostridium] innocuum [13]) | MIC50 (Clostridium tertium) | MIC90 (Propionibacterium [23]) | MIC50 [28]
32 µg/mL: MIC90 (Finegoldia magna [8]) | MIC90 (Clostridium subterminale) | MIC90 ([Clostridium] innocuum [13]) | MIC90 (Clostridium tertium) | MIC90 (Parvimonas micra) | MIC90 (Anaerococcus prevotii) | MIC90 [28] | MIC90 (Peptostreptococcus sp.) | MIC90 [31]
20%: Activity (Finegoldia magna [1]) | Activity (Bacteroides nordii [10]) | Activity (Parabacteroides merdae [15]) | Activity (Bacteroides eggerthii [19])
8 µg/mL: MIC90 (Parabacteroides merdae [16]) | MIC90 (Bacteroides nordii [24]) | MIC90 (Bacteroides eggerthii [26])
